In ChEMBL document CHEMBL3120143, “Use of 2'-spirocyclic ethers in HCV nucleoside design” (J Med Chem, 2014):
Calls of active or inactive are those of the source. No cut-off for these calls is given here.

Experiments:
Hepatitis C virus [1] = assay: Antiviral activity against HCV genotype 1b infected in human ET-Lunet cells assessed as inhibition of HCV RNA replication after 4 days by firefly luciferase reporter gene assay; assay type: functional, organism-based, Hepacivirus hominis; conditions: 96 h
Method in brief: (§1)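 ET-Lunet cells carrying genotype 1b replicon seeded at 3000 cells/well, exposed 4 days to serially diluted compound; HCV RNA replication read as firefly luciferase luminescence (Bright-Glo). EC50 taken as concentration giving 50% inhibition, from curve fitting.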

[2] = Cytotoxicity against human Lunet cells expressing ET subgenomic replicon after 4 days by Celltitre-Glo assay; assay type: cell-based
Method in brief: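 ET-Lunet replicon cells, 3000 cells/well, incubated 4 days with serially diluted compound; proliferation/viability by CellTiter-Glo luminescence; CC50 = concentration giving 50% inhibition, curve-fitted.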

[3] = biological target: RNA-directed RNA polymerase (Hepacivirus hominis, UniProt O39930, S282T); assay: Inhibition of HCV genotype 1b recombinant NS5B RNA dependent RNA polymerase S282T mutant using IRES RNA as substrate after 30 mins by radioactive assay in presence of [alpha32p]UTP; parameters: species or system Hepatitis C virus subtype 1b
Chain of RNA-directed RNA polymerase (O39930 entry or part of it S282T): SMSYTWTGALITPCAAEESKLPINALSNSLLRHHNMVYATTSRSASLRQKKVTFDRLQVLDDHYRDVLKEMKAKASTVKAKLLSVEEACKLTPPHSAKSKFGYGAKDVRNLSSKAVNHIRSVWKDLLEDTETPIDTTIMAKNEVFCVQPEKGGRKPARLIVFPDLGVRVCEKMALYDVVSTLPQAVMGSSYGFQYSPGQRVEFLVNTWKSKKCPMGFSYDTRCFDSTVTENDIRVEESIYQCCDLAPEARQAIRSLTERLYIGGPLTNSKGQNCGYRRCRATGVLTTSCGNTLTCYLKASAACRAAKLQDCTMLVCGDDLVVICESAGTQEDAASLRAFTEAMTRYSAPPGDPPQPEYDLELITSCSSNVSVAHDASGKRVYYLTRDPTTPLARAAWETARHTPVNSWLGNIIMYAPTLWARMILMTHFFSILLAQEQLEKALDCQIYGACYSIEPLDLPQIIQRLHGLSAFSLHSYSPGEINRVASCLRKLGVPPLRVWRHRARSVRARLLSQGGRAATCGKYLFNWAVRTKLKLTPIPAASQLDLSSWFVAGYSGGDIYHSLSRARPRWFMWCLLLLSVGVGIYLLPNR

[4] = Inhibition of HCV genotype 1b wild type recombinant NS5B RNA dependent RNA polymerase using IRES RNA as substrate after 30 mins by radioactive assay in presence of [alpha32p]UTP; parameters: species or system Hepatitis C virus subtype 1b
Method in brief: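 Recombinant genotype 1b NS5B (wild-type or S282T), 40 ng/μL, with 20 ng/μL genotype 1b (−) IRES RNA template. Mix holds 5 μM each of the four natural ribonucleotides plus [α-³²P]UTP, RNase inhibitor 1 unit/μL, 5 mM MgCl₂ and 2 mM DTT in 50 mM Hepes pH 7.5. Incubated at 27 °C for 30 min, then stopped with EDTA/NaCl/citrate. Radioactive RNA product quantified and IC50 fitted.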

Hepatitis C virus [5] = assay: Antiviral activity against HCV genotype 1b infected in human ET-Lunet cells assessed as inhibition of HCV RNA replication up to 100 uM after 4 days by firefly luciferase reporter gene assay; assay type: functional, organism-based; conditions: Hepacivirus hominis; method in brief: as §1

SMILES | EC50 (Hepatitis C virus [1]) | CC50 at 96 h [2] | IC50 [3] | IC50 [4] | inhibition (Hepatitis C virus [5])
COc1nc(N)nc2c1ncn2[C@@H]1O[C@H](CO[P@](=O)(N[C@@H](C)C(=O)OCC(C)C)Oc2ccccc2)[C@@H](O)[C@]12CCO2 | 4.42 µM | > 20 µM |  |  | 
COC(=O)[C@H](C)NP(=O)(OC[C@H]1O[C@@H](n2ccc(=O)[nH]c2=O)[C@@]2(CCCO2)[C@@H]1O)Oc1ccccc1 (mixture of isomers) | 28.3 µM | > 100 µM |  |  | 
Nc1ccn([C@@H]2O[C@H](CO)[C@@H](O)[C@]23CCCO3)c(=O)n1 | > 100 µM | > 100 µM |  |  | 
Nc1ccn([C@@H]2O[C@H](CO)[C@@H](O)[C@@]23CCCO3)c(=O)n1 | > 100 µM | > 100 µM |  |  | 
C[C@@]1(F)[C@H](O)[C@@H](CO)O[C@H]1n1ccc(N)nc1=O |  |  | 56.7 µM | 8.41 µM | 
COc1nc(N)nc2c1ncn2[C@@H]1O[C@H](CO[P@@](=O)(N[C@@H](C)C(=O)OCc2ccccc2)Oc2ccccc2)[C@@H](O)[C@]12CCO2 | 8.65 µM | > 20 µM |  |  | 
COc1nc(N)nc2c1ncn2[C@@H]1O[C@H](CO[P@](=O)(N[C@@H](C)C(=O)OCC(C)(C)C)Oc2ccccc2)[C@@H](O)[C@]12CCO2 | 9.31 µM | > 20 µM |  |  | 
Nc1ccn([C@@H]2O[C@H](COP(=O)(O)OP(=O)(O)OP(=O)(O)O)[C@@H](O)[C@]23CCO3)c(=O)n1 |  |  | > 100 µM | 8.48 µM | 
COC(=O)[C@H](C)NP(=O)(OC[C@H]1O[C@@H](n2ccc(=O)[nH]c2=O)[C@@]2(CCO2)[C@@H]1O)Oc1ccccc1 (mixture of isomers) | 16.7 µM | > 100 µM |  |  | 
Nc1nc2c(ncn2[C@@H]2O[C@H](CO)[C@@H](O)[C@]23CCO3)c(=O)[nH]1 |  |  |  |  | inactive
Nc1ccn([C@@H]2O[C@H](COP(=O)(O)OP(=O)(O)OP(=O)(O)O)[C@@H](O)[C@@]23CCCO3)c(=O)n1 |  |  |  | > 100 µM | 
COc1nc(N)nc2c1ncn2[C@@H]1O[C@H](CO[P@](=O)(N[C@@H](C)C(=O)OC(C)C)Oc2ccccc2)[C@@H](O)[C@]12CCO2 | 4.52 µM | > 20 µM |  |  | 
COc1nc(N)nc2c1ncn2[C@@H]1O[C@H](CO[P@@](=O)(N[C@@H](C)C(=O)OCC(C)C)Oc2ccccc2)[C@@H](O)[C@]12CCO2 | 0.57 µM | > 20 µM |  |  | 
CCOC(=O)[C@H](C)N[P@](=O)(OC[C@H]1O[C@@H](n2cnc3c(OC)nc(N)nc32)[C@@]2(CCO2)[C@@H]1O)Oc1ccccc1 | 0.86 µM | > 20 µM |  |  | 
COC(=O)[C@H](C)NP(=O)(OC[C@H]1O[C@@H](n2ccc(=O)[nH]c2=O)[C@]2(CCCO2)[C@@H]1O)Oc1ccccc1 (mixture of isomers) | 20.6 µM | > 100 µM |  |  | 
COc1nc(N)nc2c1ncn2[C@@H]1O[C@H](COP(=O)(N[C@@H](C)C(=O)OCC(C)(C)C)Oc2cccc3ccccc23)[C@@H](O)[C@]12CCO2 (mixture of isomers) | 0.31 µM | > 20 µM |  |  | 
CCCCOC(=O)[C@H](C)N[P@@](=O)(OC[C@H]1O[C@@H](n2cnc3c(OC)nc(N)nc32)[C@@]2(CCO2)[C@@H]1O)Oc1ccccc1 | 3.1 µM | > 20 µM |  |  | 
Nc1ccn([C@@H]2O[C@H](COP(=O)(O)OP(=O)(O)OP(=O)(O)O)[C@@H](O)[C@@]23CCO3)c(=O)n1 |  |  |  | > 100 µM | 
COc1nc(N)nc2c1ncn2[C@@H]1O[C@H](CO[P@](=O)(N[C@@H](C)C(=O)OCc2ccccc2)Oc2ccccc2)[C@@H](O)[C@]12CCO2 | 11.7 µM | > 20 µM |  |  | 
COc1nc(N)nc2c1ncn2[C@@H]1O[C@H](CO[P@](=O)(N[C@@H](C)C(=O)OC2CCCC2)Oc2ccccc2)[C@@H](O)[C@]12CCO2 | 0.67 µM | > 20 µM |  |  | 

SMILES | EC50 (Hepatitis C virus [1]) | CC50 at 96 h [2] | IC50 [3] | IC50 [4] | inhibition (Hepatitis C virus [5])
COc1nc(N)nc2c1ncn2[C@@H]1O[C@H](CO[P@@](=O)(N[C@@H](C)C(=O)OC(C)C)Oc2ccccc2)[C@@H](O)[C@]12CCO2 | 0.0045 µM | > 20 µM |  |  | 
Nc1ccn([C@@H]2O[C@H](COP(=O)(O)OP(=O)(O)OP(=O)(O)O)[C@@H](O)[C@]23CCCO3)c(=O)n1 |  |  | > 100 µM | 45.3 µM | 
COc1nc(N)nc2c1ncn2[C@@H]1O[C@H](CO[P@@](=O)(N[C@@H](C)C(=O)OCC(C)(C)C)Oc2ccccc2)[C@@H](O)[C@]12CCO2 | 1.02 µM | > 20 µM |  |  | 
COC(=O)[C@H](C)NP(=O)(OC[C@H]1O[C@@H](n2cnc3c(OC)nc(N)nc32)[C@@]2(CCO2)[C@@H]1O)Oc1ccccc1 (mixture of isomers) | 7.16 µM | > 20 µM |  |  | 
O=c1ccn([C@@H]2O[C@H](CO)[C@@H](O)[C@]23CCCO3)c(=O)[nH]1 | > 100 µM | > 100 µM |  |  | 
COc1nc(N)nc2c1ncn2[C@@H]1O[C@H](CO[P@@](=O)(N[C@@H](C)C(=O)OC2CCCC2)Oc2ccccc2)[C@@H](O)[C@]12CCO2 | 0.45 µM | > 20 µM |  |  | 
Nc1ccn([C@@H]2O[C@H](CO)[C@@H](O)[C@@]23CCO3)c(=O)n1 | > 100 µM | > 100 µM |  |  | 
Nc1nc2c(ncn2[C@@H]2O[C@H](COP(=O)(O)OP(=O)(O)OP(=O)(O)O)[C@@H](O)[C@]23CCO3)c(=O)[nH]1 |  |  | 10.4 µM | 9.5 µM | 
CC(C)OC(=O)[C@H](C)NP(=O)(OC[C@H]1O[C@@H](n2ccc(N)nc2=O)[C@@]2(CCO2)[C@@H]1O)Oc1ccccc1 (stereo partly drawn) | 16.7 µM | > 100 µM |  |  | 
COC(=O)[C@H](C)NP(=O)(OC[C@H]1O[C@@H](n2ccc(=O)[nH]c2=O)[C@]2(CCO2)[C@@H]1O)Oc1ccccc1 (mixture of isomers) | 28.5 µM | > 100 µM |  |  | 
COc1nc(N)nc2c1ncn2[C@@H]1O[C@H](COP(=O)(O)OP(=O)(O)OP(=O)(O)O)[C@@H](O)[C@@]1(C)F |  |  | 5.31 µM | 4.2 µM | 
CCCCOC(=O)[C@H](C)N[P@](=O)(OC[C@H]1O[C@@H](n2cnc3c(OC)nc(N)nc32)[C@@]2(CCO2)[C@@H]1O)Oc1ccccc1 | 0.27 µM | > 20 µM |  |  | 
O=c1ccn([C@@H]2O[C@H](CO)[C@@H](O)[C@@]23CCCO3)c(=O)[nH]1 | 14.9 µM | > 100 µM |  |  | 
COc1nc(N)nc2c1ncn2[C@@H]1O[C@H](CO)[C@@H](O)[C@]12CCO2 |  |  |  |  | inactive
O=c1ccn([C@@H]2O[C@H](COP(=O)(O)OP(=O)(O)OP(=O)(O)O)[C@@H](O)[C@@]23CCCO3)c(=O)[nH]1 |  |  |  | > 100 µM | 
O=c1ccn([C@@H]2O[C@H](CO)[C@@H](O)[C@@]23CCO3)c(=O)[nH]1 | > 100 µM | > 100 µM |  |  | 
O=c1ccn([C@@H]2O[C@H](COP(=O)(O)OP(=O)(O)OP(=O)(O)O)[C@@H](O)[C@]23CCO3)c(=O)[nH]1 |  |  | > 100 µM | 39.4 µM | 
Nc1ccn([C@@H]2O[C@H](CO)[C@@H](O)[C@]23CCO3)c(=O)n1 | 56.6 µM | > 100 µM |  |  | 
O=c1ccn([C@@H]2O[C@H](CO)[C@@H](O)[C@]23CCO3)c(=O)[nH]1 | > 100 µM | > 100 µM |  |  | 
